Apaf-1 act – activates human Apaf-1 apoptosome | 330,000 tested, 0.31% active | activity change, negative = activation, % at 20 µM | Apaf-1 apoptosome caspase-3 activation, DEVD-Rh110 fluorescence; hits give low values | O14727;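 active means activity change at or below -40% at 20 µM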
Target sequence (O14727 whole entry, looked up): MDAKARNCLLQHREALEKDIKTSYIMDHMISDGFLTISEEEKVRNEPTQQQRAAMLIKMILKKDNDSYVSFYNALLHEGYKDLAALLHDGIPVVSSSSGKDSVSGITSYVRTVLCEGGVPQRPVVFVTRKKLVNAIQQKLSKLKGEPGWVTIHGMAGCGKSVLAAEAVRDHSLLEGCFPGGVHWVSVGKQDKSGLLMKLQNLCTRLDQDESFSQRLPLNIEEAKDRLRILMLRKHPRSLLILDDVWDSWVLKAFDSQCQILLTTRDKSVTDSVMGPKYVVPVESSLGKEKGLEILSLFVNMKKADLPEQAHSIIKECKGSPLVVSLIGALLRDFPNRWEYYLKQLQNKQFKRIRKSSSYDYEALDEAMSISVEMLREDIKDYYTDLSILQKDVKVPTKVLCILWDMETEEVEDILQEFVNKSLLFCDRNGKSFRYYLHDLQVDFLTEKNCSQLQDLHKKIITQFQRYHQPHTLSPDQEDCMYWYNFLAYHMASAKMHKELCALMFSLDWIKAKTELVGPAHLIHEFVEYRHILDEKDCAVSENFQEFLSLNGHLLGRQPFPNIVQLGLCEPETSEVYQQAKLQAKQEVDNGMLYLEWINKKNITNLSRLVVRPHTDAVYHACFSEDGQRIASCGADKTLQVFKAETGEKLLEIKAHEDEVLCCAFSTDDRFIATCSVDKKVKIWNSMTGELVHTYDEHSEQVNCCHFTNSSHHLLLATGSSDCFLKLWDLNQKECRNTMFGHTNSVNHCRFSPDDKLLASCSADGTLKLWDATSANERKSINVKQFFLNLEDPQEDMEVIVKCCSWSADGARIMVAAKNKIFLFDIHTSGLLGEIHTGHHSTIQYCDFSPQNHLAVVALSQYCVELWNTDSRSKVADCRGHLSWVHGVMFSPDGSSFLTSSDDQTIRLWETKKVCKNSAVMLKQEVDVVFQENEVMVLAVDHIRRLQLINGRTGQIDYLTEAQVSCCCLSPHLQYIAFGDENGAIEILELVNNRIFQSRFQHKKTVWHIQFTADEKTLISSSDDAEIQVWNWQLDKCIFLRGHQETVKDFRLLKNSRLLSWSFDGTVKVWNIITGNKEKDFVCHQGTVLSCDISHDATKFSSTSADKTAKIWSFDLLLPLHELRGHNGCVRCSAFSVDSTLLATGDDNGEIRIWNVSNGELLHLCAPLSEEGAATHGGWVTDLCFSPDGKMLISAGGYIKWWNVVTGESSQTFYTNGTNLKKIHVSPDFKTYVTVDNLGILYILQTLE
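system = biochemical Apaf-1 apoptosome reconstitution | buffer or medium = 20 mM HEPES pH 7.5 with CHAPS, BSA | also added = dATP and cytochrome c as apoptosome triggers, (Z-DEVD)2-Rh110 substrate | incubation = 30 min compound preincubation and 50 min reaction, both room temperature | measured by = fluorescence, 540 nm emission, 480 nm excitation | read-out basis = Caspase-3 cleavage activity downstream of Apaf-1 activation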
Rh110 act interf – interferes with Rh110 fluorescence, flagging false Apaf-1 activators; shares compounds with Apaf-1 act; Rh110 fluorescence interference, quenched caspase reaction, Ex480/Em540; fluorescence interference (activity change), % at 20 µM, hits read low; 980 tested, under 10 active; AID 504616;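 active means mean activity change at or below -40% when tested at 20 µM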
Apaf-1 act conf2 – Apaf-1 (human) activation, single-dose confirmed; activity change, negative = activation, % at 20 µM; shares compounds with Apaf-1 act; reconstituted apoptosome caspase-3 activity, DEVD-Rh110 fluorescence; hits give low values; 980 tested, 5% active; AID 504617;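 active means mean activity change at or below -40%, meaning activation of 40% or more, at 20 µM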
The depositor's hits bear a star. These entries were drawn from the full list.

SMILES	Apaf-1 act	others
O=S1(=O)N(CCN2CC=C(c3c[nH]c4cc(F)ccc34)CC2)c2cccc3c2N1CCC3	51
Nc1c(C(=O)OCc2ccccc2)c2nc3ccccc3nc2n1Cc1cccs1	86
CC(Cc1ccccc1)NC(=O)NC(C)Cc1ccccc1 (stereo not given)	-182*	Rh110 act interf=-8;Apaf-1 act conf2=5
Nc1c(C(=O)NCCN2CCOCC2)c2nc3ccccc3nc2n1Cc1ccccc1	82
CCCCCCCCCCCCCCCC[N+](C)(C)C	85
CCCCn1c(NC(=O)c2ccc(Br)o2)c(C(=O)OCC)c2nc3ccccc3nc21	79
CCC(C)NC(=O)c1c(N)n(CCCOC)c2nc3ccccc3nc12 (stereo not given)	91
COc1cc2c3c(c1OC)Oc1ccc(cc1)C[C@H]1c4c(cc(OC)c(OC)c4Oc4ccc(cc4)C[C@@H]3N(C)CC2)CCN1C	45
COCCCn1c(N)c(C(=O)Nc2sc3c(c2C(=O)OC)CCCC3)c2nc3ccccc3nc21	90
O=C(c1ccc2c(c1)ncn2-c1ccc(F)cc1F)N1CCC2(CC1)OCCO2	-76*	Rh110 act interf=8;Apaf-1 act conf2=5
CN(C)[C@@H]1C(=O)C(C(N)=O)=C(O)[C@@]2(O)C(=O)C3=C(O)c4c(O)cccc4[C@@](C)(O)C3[C@H](O)C12 (stereo not given in full)	-2
COC(=O)C1=C(c2cccc(OCc3ccccc3)c2)C[C@@H]2CC[C@H]1N2C(=O)NC1CCN(Cc2ccccc2)CC1	48
COc1cc2c(cc1O)[C@@H]1Cc3ccc(OC)c(O)c3CN1CC2	93
Cc1c2ccncc2c(C)c2c1[nH]c1ccccc12	67
C[n+]1c(-c2ccccc2)c2cc(N)ccc2c2ccc(N)cc21	98
COCCNC(=O)c1c(NC(=O)c2ccco2)n(Cc2ccccc2)c2nc3ccccc3nc12	53
CCC(C)NC(=O)c1c(N)n(Cc2ccc3c(c2)OCO3)c2nc3ccccc3nc12 (stereo not given)	96
COC(=O)C1=C(c2ccc(F)cc2OCc2ccccc2)C[C@@H]2CC[C@H]1N2C(=O)NC1CCN(Cc2ccccc2)CC1	53
CC(C)CC(N(C)C)C1(c2ccc(Cl)cc2)CCC1 (stereo not given)	5
Ic1ccccc1CN[C@@H]1C2CCN(CC2)[C@@H]1C(c1ccccc1)c1ccccc1	50
Cc1ccc(-c2ccc(=O)n(CCC(=O)N3CCC4(CC3)OCCO4)n2)cc1	-49*	Rh110 act interf=2;Apaf-1 act conf2=11
NS(=O)(=O)c1ccc(N=Nc2c(O)[nH]c(=S)[nH]c2=O)cc1	-138*	Rh110 act interf=4;Apaf-1 act conf2=4
N#Cc1ccc(/C=C/C(=O)O)cc1	-499*	Rh110 act interf=9;Apaf-1 act conf2=9
CC(C)CCNC(=O)c1c(N)n(CC2CCCO2)c2nc3ccccc3nc12 (stereo not given)	91
COCCCn1c(N)c(C(=O)OC(C)COC)c2nc3ccccc3nc21 (stereo not given)	74
SMILES	Apaf-1 act	others
O=[N+]([O-])c1ccc(NCCCN2CCOCC2)c2ncccc12	40
CN1CCc2cc3c(c4c2C1Cc1ccccc1-4)OCO3 (stereo not given)	91
Cc1[nH]n(-c2ccccc2)c(=O)c1C(c1ccc([N+](=O)[O-])cc1)c1c(C)[nH]n(-c2ccccc2)c1=O	79
COCCCn1c(N)c(C(=O)NCc2ccco2)c2nc3ccccc3nc21	95
C=CCN1C(=O)NC(=O)C(Cc2ccc(OC)c(OC)c2)C1=O (stereo not given)	-549*	Rh110 act interf=6;Apaf-1 act conf2=15
O=C1N(CN2CCOCC2)c2ccccc2C1(O)c1c[nH]c2ccccc12 (stereo not given)	-80*	Rh110 act interf=9;Apaf-1 act conf2=9
CCCCOP(=O)(CN1CCOCC1)OCCCC	-278*	Rh110 act interf=2;Apaf-1 act conf2=7
CCCN1CCc2cc(O)cc3c2[C@H]1Cc1ccc(O)c(O)c1-3	45
CC(NC(C)(C)C)C(=O)c1cccc(Cl)c1 (stereo not given)	-8
CCC(C)NC(=O)c1c(N)n(CC2CCCO2)c2nc3ccccc3nc12 (stereo not given)	94
Cn1ncnc2c(=O)n(C)c(=O)nc1-2	99
COc1ccc2c(c1)NP(=S)(Oc1ccccc1)N2 (stereo not given)	50
COCCCn1c(N)c(C(=O)Nc2ccccc2)c2nc3ccccc3nc21	51
COC(=O)C1=C(c2ccc(Cl)c(C(F)(F)F)c2)C[C@@H]2CC[C@H]1N2C(=O)NCCOc1ccc(OC)cc1	40
N=c1n(CCO)c2ccccc2n1Cc1ccccc1	-113*	Rh110 act interf=8;Apaf-1 act conf2=11
O=[N+]([O-])c1ccc(N2CCCNCC2)c2ncccc12	45
c1ccc(CCCN2CCN(CCOC(c3ccccc3)c3ccccc3)CC2)cc1	51
CN[C@H]1C[C@H]2O[C@@](C)([C@H]1OC)n1c3ccccc3c3c4c(c5c6ccccc6n2c5c31)C(=O)NC4	51
O=[N+]([O-])c1ccc(NCc2ccc(Cl)cc2)c2ccncc12	79
NCCc1ccc(OCc2ccccc2)c(OCc2ccccc2)c1	46
